Reference: ChEMBL document CHEMBL4808167, “Design, Synthesis, and Evaluation of Small Molecule Gαq/11 Protein Inhibitors for the Treatment of Uveal Melanoma” (J Med Chem, 2021)
The source made the active and inactive calls. The rule behind the calls is not given here.

What was measured:
[1] = Cmax in ICR mouse at 30 mg/kg, po measured upto 24 hrs by LC-MS/MS analysis; assay type: ADME, organism-based; parameters: route oral, dose 30 mg/kg, time <=24; conditions: in vivo
Outline: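 Single dose in male ICR mice, 10 mg/kg iv or 30 mg/kg po, dissolved in 5% DMSO/95% saline. Blood drawn by catheter at 0, 5, 15, 30 min and 1, 2, 4, 6, 8, 24 h. Plasma spun 6800g 6 min at 2−8 °C, stored −80 °C, quantified by LC−MS/MS. Noncompartmental parameters, mean ± SD, n = 6.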

[2] = MRT(0 to t) in ICR mouse at 30 mg/kg, po measured upto 24 hrs by LC-MS/MS analysis; assay type: ADME, organism-based; conditions: in vivo
Outline: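 Single-dose PK in male ICR mice (n = 6): 10 mg/kg iv or 30 mg/kg po, vehicle 5% DMSO/95% saline. Blood (30 μL) by catheter at 0, 5, 15, 30 min and 1, 2, 4, 6, 8, 24 h; plasma by centrifugation, stored −80 °C, measured by LC–MS/MS. Parameters from noncompartmental analysis, mean SD.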

[3] = target: T1, GNAQ/GNA11 (Homo sapiens) (UniProt P50148+P29992); experiment: Inhibition of Galphaq/11 in human MP41 cells assessed as induction of YAP phosphorylation at 5 to 15 uM after 48 hrs by Western blot analysis; assay type: cell-based; conditions: dose 5-15 µM
Outline: (§1)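 92.1 and MP41 cells plated overnight, then exposed to compound 48 h. Lysed in ice-cold buffer and protein quantified by BCA. Resolved on 8−12% SDS−PAGE and transferred to PVDF. Probed for p-YAP Ser127, total YAP, p-ERK1/2 Thr202/Tyr204 and total ERK1/2, with GAPDH as loading control. ECL detection, triplicate.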

GNAQ/GNA11 = target: T2, GNAQ/GNA11 (Homo sapiens, UniProt P50148+P29992); experiment: Inhibition of Galphaq/11 (unknown origin) expressed in CHO cells coexpressing M1 receptor assessed as reduction in carbachol-induced IP1 accumulation preincubated for 1 hr followed by carbachol stimulation and measured after 1 hr by HTRF assay; assay type: cell-based
T2 sequence (P50148 whole entry): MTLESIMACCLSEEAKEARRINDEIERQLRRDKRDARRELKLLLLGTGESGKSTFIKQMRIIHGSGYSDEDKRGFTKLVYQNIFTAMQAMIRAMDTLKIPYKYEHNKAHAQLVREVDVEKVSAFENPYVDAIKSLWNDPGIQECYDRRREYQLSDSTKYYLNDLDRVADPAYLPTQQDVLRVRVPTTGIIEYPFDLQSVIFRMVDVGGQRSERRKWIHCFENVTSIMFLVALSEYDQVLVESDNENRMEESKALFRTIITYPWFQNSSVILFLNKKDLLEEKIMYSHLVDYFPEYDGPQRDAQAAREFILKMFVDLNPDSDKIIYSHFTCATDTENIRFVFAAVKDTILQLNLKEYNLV
T2 sequence (P29992 whole entry): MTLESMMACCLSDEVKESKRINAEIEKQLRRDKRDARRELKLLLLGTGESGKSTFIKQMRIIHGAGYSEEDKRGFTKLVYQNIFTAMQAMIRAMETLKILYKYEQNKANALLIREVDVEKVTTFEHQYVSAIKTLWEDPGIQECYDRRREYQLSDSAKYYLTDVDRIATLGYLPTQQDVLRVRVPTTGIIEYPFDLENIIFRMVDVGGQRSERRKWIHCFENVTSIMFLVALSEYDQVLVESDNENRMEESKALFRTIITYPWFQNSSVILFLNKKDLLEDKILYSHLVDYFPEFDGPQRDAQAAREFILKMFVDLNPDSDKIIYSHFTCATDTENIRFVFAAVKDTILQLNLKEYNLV

921 [4] = experiment: Inhibition of cell invasion in human 921 cells at 5 to 15 uM incubated for 48 hrs by transwell assay; assay type: functional, cell-based; conditions: dose 5-15 µM
Outline: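 92.1 or MP41 cells (1 × 10⁴/well) seeded in serum-free medium in the upper transwell chamber, with 20% FBS medium below. Left overnight, then treated 48 h. Non-migrated cells swabbed off; cells on the lower side stained with crystal violet 30 min and counted by light microscopy (×40 for migration, ×100 for invasion). Mean ± SD, n = 3.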

[5] = Induction of apoptosis in human MP41 cells assessed as late apoptotic cells at 15 uM after 48 hrs by Annexin-V-FITC/propidium iodide staining based flow cytometry (reference value: 3.28%); assay type: functional
921 [6] = experiment: Antiproliferative activity against GNAQ knock down human 92.1 cells assessed as inhibition of cell growth at 10 to 15 uM after 72 hrs by CKK8 assay; assay type: functional; conditions: dose 10-15 µM
MP41 [7] = experiment: Inhibition of cell migration in human MP41 cells at 30 uM incubated for 48 hrs by Transwell migration assay; assay type: functional, cell-based
Outline: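 Transwell migration: 92.1 and MP41 cells (RPMI-1640, 10% FBS) seeded 1 × 10⁴/well in upper chamber in serum-free medium, 20% FBS medium below; overnight at 37 °C, then compound for 48 h. Non-migrated cells swabbed off; lower cells crystal violet-stained 30 min, counted by light microscopy. Mean SD of three independent experiments.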

921 [8] = experiment: Antiproliferative activity against human 92.1 cells assessed as inhibition of cell growth at 10 to 15 uM after 72 hrs by CKK8 assay; assay type: functional, cell-based; conditions: dose 10-15 µM
MP41 [9] = experiment: Antiproliferative activity against human MP41 cells assessed as inhibition of cell growth at 15 to 30 uM by CCK8 assay; assay type: functional, cell-based; conditions: dose 15-30 µM, time 24-96 hrs, TDE = time-dependent effect
[10] = Toxicity in nude BALB/c mouse xenografted with human MP41 cells assessed as morphological changes in spleen tissue at 10 to 30 mg/kg, ip administered once daily for 21 days and measured every 3 days by HE staining based assay; assay type: organism-based; conditions: in vivo, 504 h, dose 10-30 mg/kg, time 21 day
Outline: (§2)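 Nude BALB/c mice bearing serially passaged MP41 tumour slices (tertiary recipients, n = 8/group, randomized) dosed ip daily for 21 days at 10 or 30 mg/kg/d or vehicle. Body weight monitored every 3 days. Tissues collected at sacrifice, fixed in 4% paraformaldehyde 24 h, paraffin-embedded, H&E stained, viewed at ×100.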

[11] = Toxicity in nude BALB/c mouse xenografted with human MP41 cells assessed as morphological changes in liver tissue at 10 to 30 mg/kg, ip administered once daily for 21 days and measured every 3 days by HE staining based assay; assay type: organism-based; conditions: in vivo, 504 h, dose 10-30 mg/kg, time 21 day; outline: as §2
[12] = Induction of apoptosis in human 921 cells assessed as viable cells at 5 uM after 48 hrs by Annexin-V-FITC/propidium iodide staining based flow cytometry (reference value: 93.8%); assay type: functional; conditions: read-out: Activity
[13] = target: T1, GNAQ/GNA11 (Homo sapiens); experiment: Inhibition of Galphaq/11 in human MP41 cells assessed as induction of YAP phosphorylation at 15 to 30 uM after 48 hrs by Western blot analysis; assay type: cell-based; conditions: dose 15-30 µM; outline: as §1
[14] = Induction of apoptosis in human 921 cells assessed as viable cells at 15 uM after 48 hrs by Annexin-V-FITC/propidium iodide staining based flow cytometry (reference value: 93.8%); assay type: functional; conditions: read-out: Activity
[15] = Toxicity in nude BALB/c mouse xenografted with human MP41 cells assessed as morphological changes in kidney tissue at 10 to 30 mg/kg, ip administered once daily for 21 days and measured every 3 days by HE staining based assay; assay type: organism-based; conditions: in vivo, 504 h, dose 10-30 mg/kg, time 21 day; outline: as §2

Cmax [1]: 2890 ng/mL
MRT last at 24 h [2]: 1.88 h
inhibition [3]: Active
IC50 (GNAQ/GNA11): 22.6 µM
inhibition [13]: Active
SMILES: CC[C@@H](C)[C@H](N)C(=O)N1CCn2cc(-c3ccccc3)nc2[C@@H]1CC1CCCCC1
inhibition 921 [4]: Active
Activity [5]: 4.42%
Activity 921 [6]: inactive
inhibition (MP41 [7]): Active
Activity 921 [8]: Active
Activity (MP41 [9]): Tde
Activity [10]: Non-Toxic
Activity [11]: Non-Toxic
viability at 5 µM [12]: 90.1%
viability at 15 µM [14]: 79.6%
Activity [15]: Non-Toxic
